For three molecules, IC50 and Mean survival time results are on record in ChEMBL document CHEMBL1126204, “Nucleic acid related compounds. 74. Synthesis and biological activity of 2'(and 3')-deoxy-2'(and 3')-methylenenucleoside analogues that function as mechanism-based inhibitors of S-adenosyl-L-homocysteine hydrolase and/or ribonucleotide reductase” (J Med Chem, 1992).

A value given as a limit tells only on which side of the number the result lay.

System in one test: not listed separately
The test is described as follows: In vitro inhibition of Molt/4f (Human T-lymphoblast) cell proliferation. It counts as functional.
Details: not given
The method in brief: (§1)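 Human Molt/4F, MT-4, and Raji cells (wild-type, TK⁻ or dCK⁻) in RPMI-1640 with 10% inactivated FCS, 2 mM L-glutamine and 0.075% NaHCO₃, seeded at 7.5 × 10⁵ cells/mL with compound (0.001–500 µM). Incubated 3 days at 37 °C in humidified CO₂; viable cells counted by Coulter counter. IC₅₀ = 50% reduction in viable cells; means of 2–4 independent experiments.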
In the case of `C=C1[C@H](n2cnc3c(SC)nc(N)nc32)O[C@H](CO)[C@H]1O`, the IC50 (as a rule, the midpoint of a concentration-inhibition curve) was > 500 µM.

`C=C1[C@H](n2cnc3c(O)nc(N)nc32)O[C@H](CO)[C@H]1O` displayed an IC50 of 22 µM.

As for `C=C1[C@@H](O)[C@H](n2cnc3c(N(C)C)nc(N)nc32)O[C@@H]1CO`, the IC50 is > 500 µM.

The test system of the next test is L1210. The test is described as follows: Antitumor activity in mice bearing L1210 murine leukemia cell line at a dose of 25 mg/kg/day. The class given is functional, Mus musculus.
Details: not given
The method in brief:
(§2)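 DBA/2 mice (20 g) inoculated ip with 10⁶ L1210 leukemia cells; test agent given ip once daily for 5 successive days beginning 1 day after inoculation, dissolved in Eagle's MEM containing 2.5% Tween (250 μL injection). Untreated tumor-bearing controls; read-out mean survival time in days, 7–15 mice per group.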
In turn, `C=C1[C@H](n2cnc3c(O)nc(N)nc32)O[C@H](CO)[C@H]1O` came in with a Mean survival time of 7.5 days.

A further test concerns L1210. The test is described as follows: Antitumor activity in mice bearing L1210 murine leukemia cell line at a dose of 50 mg/kg/day.
Details: not given
It counts as functional, Mus musculus. The method in brief: as §2
The molecule `C=C1[C@H](n2cnc3c(O)nc(N)nc32)O[C@H](CO)[C@H]1O` returned a Mean survival time of 5.3 days.

System in the next test: not listed separately
Briefly: Concentration required to inhibit the proliferation of human T-lymphocyte CEM cells by 50% in presence exogenous necleoside Ado (100 uM). The class given is functional, cell-based. To be noted: CCRF-CEM, in the assay text read “1000 uM” for “100 uM”. The method in brief: (§3)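 CEM human T-lymphocytes in RPMI-1640 with 10% inactivated FCS, 2 mM L-glutamine and 0.075% NaHCO₃. Test compound (0.001–500 µM) was co-added with the stated subtoxic exogenous nucleoside(s). Incubated 3 days at 37 °C in humidified CO₂, then viable cells counted by Coulter counter. IC₅₀ is the level giving 50% fewer viable cells; means of 2–4 independent experiments.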
The molecule `C=C1[C@H](n2cnc3c(O)nc(N)nc32)O[C@H](CO)[C@H]1O` gave an IC50 of 25 µM.

The test system of a further test is L1210. The test is described as follows: Concentration required to inhibit the proliferation of L1210 murine leukemia cell line by 50% in presence exogenous necleosides dCyd+Ado (100 uM). It counts as functional, cell-based. The following applies: Mus musculus, in the assay text read “1000 uM” for “100 uM”. The method in brief: (§4)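 L1210 murine leukemia cells in Eagle's MEM with 10% inactivated fetal calf serum, 2 mM L-glutamine and 0.075% NaHCO₃. 5 × 10⁵ cells/mL were exposed to test compound (0.001–500 µM) together with the stated exogenous nucleoside at subtoxic level. Incubated 2 days at 37 °C in humidified CO₂. Viable cells were counted by Coulter counter. IC₅₀ = 50% reduction in viable cell number; mean of 2–4 independent experiments.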
The molecule `C=C1[C@H](n2cnc3c(O)nc(N)nc32)O[C@H](CO)[C@H]1O` showed an IC50 of 75 µM.

System in the next test: not listed separately
The test is described as follows: Concentration required to inhibit the proliferation of human T-lymphocyte CEM/AK-(Ado kinase deficient) cells by 50%. It counts as functional.
Details: not given
The method, boiled down:
(§5)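 Wild-type CEM and kinase-deficient sublines (AK⁻, dCK⁻, AK⁻/dCK⁻) grown in RPMI-1640 with 10% inactivated FCS, 2 mM L-glutamine and 0.075% NaHCO₃. Cells were exposed to compound at 0.001–500 µM for 3 days at 37 °C in humidified CO₂. Viable cells counted by Coulter counter; IC₅₀ = 50% reduction in viable cells. Mean of 2–4 independent experiments.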
Turning to `C=C1[C@H](n2cnc3c(O)nc(N)nc32)O[C@H](CO)[C@H]1O`, the IC50 came out at 36 µM.

System in the next test: not listed separately
The test is described as follows: Concentration required to inhibit the proliferation of human T-lymphocyte CEM/AK-/dCK-(Ado and dCyd kinase deficient) cells by 50%.
Details: not given
It counts as functional. The method, boiled down:
as §5
In the case of `C=C1[C@H](n2cnc3c(O)nc(N)nc32)O[C@H](CO)[C@H]1O`, the concentration for half-maximal inhibition (IC50) is 201 µM.

In a further test the test system is L1210. The test is described as follows: Concentration required to inhibit the proliferation of L1210 murine leukemia cell line by 50% in presence exogenous necleoside Ado (100 uM). The class given is functional, cell-based. The following applies: Mus musculus, in the assay text read “1000 uM” for “100 uM”. The method, boiled down: as §4
`C=C1[C@H](n2cnc3c(O)nc(N)nc32)O[C@H](CO)[C@H]1O` showed an IC50 of 55 µM.

System in the next test: not listed separately
Briefly: In vitro inhibition of FM3A (murine carcinoma) cell proliferation. The following applies: Mus musculus. The class given is functional. The method in brief:
(§6)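 Murine FM3A or L1210 cells in Eagle's MEM with 10% inactivated FCS, 2 mM L-glutamine and 0.075% NaHCO₃, seeded at 5 × 10⁵ cells/mL with compound (0.001–500 µM). After 2 days at 37 °C in humidified CO₂, viable cells were counted with a Coulter counter. IC₅₀ = 50% fewer viable cells; mean of 2–4 experiments.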
With `C=C1[C@H](n2cnc3c(SC)nc(N)nc32)O[C@H](CO)[C@H]1O`, the IC50 was > 500 µM.

Molecule `C=C1[C@H](n2cnc3c(O)nc(N)nc32)O[C@H](CO)[C@H]1O` displayed an IC50 of 102 µM.

On to `C=C1[C@@H](O)[C@H](n2cnc3c(N(C)C)nc(N)nc32)O[C@@H]1CO`, for which the IC50 was > 500 µM.

The next test relates to L1210. Briefly: In vitro inhibition of L1210 (murine leukemia) cell proliferation. It counts as functional, cell-based. To be noted: Mus musculus. The method in brief:
as §6
For the molecule `C=C1[C@H](n2cnc3c(SC)nc(N)nc32)O[C@H](CO)[C@H]1O`, the IC50 was > 500 µM.

Regarding `C=C1[C@H](n2cnc3c(O)nc(N)nc32)O[C@H](CO)[C@H]1O`, the IC50 was determined as 8.5 µM.

For the molecule `C=C1[C@@H](O)[C@H](n2cnc3c(N(C)C)nc(N)nc32)O[C@@H]1CO`, the concentration for half-maximal inhibition (IC50) was > 500 µM.

System in the next test: not listed separately
Briefly: Concentration required to inhibit the proliferation of human T-lymphocyte CEM/dCK-(dCyd kinase deficient) cells by 50%.
Details: not given
It counts as functional. The method, boiled down: as §5
Consider `C=C1[C@H](n2cnc3c(O)nc(N)nc32)O[C@H](CO)[C@H]1O`, for which the IC50 was determined as 221 µM.

The test system of a further test is L1210. The test is described as follows: Antitumor activity in mice bearing L1210 murine leukemia cell line at a dose of 100 mg/kg/day. It counts as functional, Mus musculus.
Details: not given
The method in brief:
as §2
Turning to `C=C1[C@H](n2cnc3c(O)nc(N)nc32)O[C@H](CO)[C@H]1O`, the Mean survival time is 2 days.

The subject of another test is L1210. The test is described as follows: Concentration required to inhibit the proliferation of L1210 murine leukemia cell line by 50% in presence exogenous necleoside dCyd (100 uM). It counts as functional, cell-based. To be noted: Mus musculus, in the assay text read “1000 uM” for “100 uM”. The method, boiled down: as §4
`C=C1[C@H](n2cnc3c(O)nc(N)nc32)O[C@H](CO)[C@H]1O` displayed a half-maximal inhibitory concentration (IC50) of 17 µM. This lies in the double-digit micromolar range.

In another test the test system is L1210. Briefly: Antitumor activity in mice bearing L1210 murine leukemia cell line at a dose of 12.5 mg/kg/day. The class given is functional, Mus musculus.
Details: not given
The method, boiled down:
as §2
`C=C1[C@H](n2cnc3c(O)nc(N)nc32)O[C@H](CO)[C@H]1O` gave a Mean survival time of 7.5 days.

The test system of a further test is L1210. The test is described as follows: Concentration required to inhibit the proliferation of L1210 murine leukemia cell line by 50% in presence exogenous necleoside Guo (50 uM). The class given is functional, cell-based. The following applies: Mus musculus. The method, boiled down:
as §4
`C=C1[C@H](n2cnc3c(O)nc(N)nc32)O[C@H](CO)[C@H]1O` showed an IC50 of 51 µM. In other words, the double-digit micromolar range.

System in the next test: not listed separately
The test is described as follows: Concentration required to inhibit the proliferation of human T-lymphocyte CEM cells by 50% in presence exogenous necleoside Ado+dCyd (100 uM). The class given is functional, cell-based. To be noted: CCRF-CEM, in the assay text read “1000 uM” for “100 uM”. The method, boiled down: as §3
The molecule `C=C1[C@H](n2cnc3c(O)nc(N)nc32)O[C@H](CO)[C@H]1O` came in with an IC50 of 136 µM.

The subject of the next test is MT4. The test is described as follows: In vitro inhibition of MT-4 (Human T-lymphocyte) cell proliferation. The class given is functional, cell-based.
Details: not given
The method in brief:
as §1
Turning to `C=C1[C@H](n2cnc3c(SC)nc(N)nc32)O[C@H](CO)[C@H]1O`, the IC50 was > 500 µM.

As to `C=C1[C@H](n2cnc3c(O)nc(N)nc32)O[C@H](CO)[C@H]1O`, the IC50 was 150 µM.

Consider `C=C1[C@@H](O)[C@H](n2cnc3c(N(C)C)nc(N)nc32)O[C@@H]1CO`, for which the IC50 is > 500 µM.

System in the next test: not listed separately
Briefly: Concentration required to inhibit the proliferation of human T-lymphocyte CEM cells by 50% in presence exogenous necleoside dCyd (100 uM). The class given is functional, cell-based. The following applies: CCRF-CEM, in the assay text read “1000 uM” for “100 uM”. The method in brief:
as §3
For `C=C1[C@H](n2cnc3c(O)nc(N)nc32)O[C@H](CO)[C@H]1O`, the IC50 was 136 µM.

For a further test, the system named is CCRF-CEM. Briefly: Concentration required to inhibit the proliferation of human T-lymphocyte CEM/o cells by 50%. It counts as functional, cell-based.
Details: not given
The method, boiled down:
as §5
As to `C=C1[C@H](n2cnc3c(O)nc(N)nc32)O[C@H](CO)[C@H]1O`, half-maximal inhibition (IC50) was put at 9.4 µM. This counts as single-digit micromolar.
